Screening data: PubChem, several laboratories
Most compounds without a hit are left out; they make up all but 2.5% or so of the library.
NR2E3 ag-1 – agonists of human NR2E3 nuclear receptor; CHO-S Gal4-NCOR/VP16-NR2E3 two-hybrid, luciferase; Q9Y5X4; inhibition of corepressor binding, % at 3.98 µM; hit rate 0.35% among 360,000;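 active = inhibition above the mean of all tested compounds plus 3 SD, cut at about 70% in these data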;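 note: 0% = DMSO with NR2E3 transfected cells and 100% = cells lacking NR2E3 construct; higher means lower luciferase signal from less NR2E3 corepressor binding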
proKLK7 act – proKLK7 (human) activation, primary screen; purified proKLK7, EDANS-DABCYL substrate fluorescence; 100% is mature enzyme control, 0% vehicle; hit rate 0.9% among 370,000; AID 652039; activation, % at 7 µM;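 active = activation above the mean of all tested compounds plus 3 SD, computed per campaign excluding outliers beyond control limits, cut at about 13% in these data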
Target sequence (P49862 whole entry, looked up): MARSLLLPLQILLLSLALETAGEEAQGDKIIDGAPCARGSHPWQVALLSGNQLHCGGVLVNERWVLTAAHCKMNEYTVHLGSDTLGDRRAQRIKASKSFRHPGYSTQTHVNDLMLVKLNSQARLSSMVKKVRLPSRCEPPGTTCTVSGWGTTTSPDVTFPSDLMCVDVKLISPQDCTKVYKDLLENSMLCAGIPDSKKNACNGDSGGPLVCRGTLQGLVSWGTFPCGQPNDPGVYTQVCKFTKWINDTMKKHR
ADAM17 inh – ADAM17 inhibition, QFRET primary screen | P78536 | recombinant ADAM17, EDANS/DABCYL FRET peptide cleavage | inhibition, % at 6.95 µM | hit rate 0.83% among 370,000;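 active = inhibition above the mean of compounds lying between control limits plus 3 SD, set per campaign, cut at about 8.5% in these data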;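 note: 0% = DMSO-only wells as the low control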
NR2E3 ag-2 – agonists of human nuclear receptor NR2E3; hit rate 0.12% among 320,000; inhibition of corepressor binding, % at 4.78 µM; Q9Y5X4; GST-NR2E3/biotin-RetCOR TR-FRET, 1536-well; AID 2300;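 active = percent inhibition above the cutoff of mean plus 3 SD of all tested compounds, set per screening campaign, cut at about 20% in these data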;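 note: 0% = DMSO wells and 100% = biotin wells as full block of FRET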
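Test system: GST-NR2E3 and biotin-RetCOR proteins | Quantity: 1.35 nM GST-tagged NR2E3 final | Medium: Tris pH 7.5 | Also added: 7 nM biotin-RetCOR | Dosing: Compound at 4.8 µM, single dose | Timing: 5 h at 4 °C | Detection: Time-resolved FRET | Read-out basis: Percent inhibition | Benchmarks: Biotin wells as high control, 0.6% DMSO wells as low control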
ADAM10 inh – ADAM10 inhibition, QFRET primary screen. O14672. recombinant ADAM10, EDANS/DABCYL FRET peptide cleavage, 3 h. hit rate 0.62% among 370,000. inhibition, % at 7 µM;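 active = inhibition above a per-campaign cutoff equal to the mean of compounds falling between control-based bounds plus 3 SD, cut at about 20% in these data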;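 note: 0% = DMSO wells while the 100% control is not disclosed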
JMJD2C inh – blocks human GASC-1 demethylase activity | Q9H3R0 | hit rate 0.069% among 330,000 | inhibition, % at 2.35 µM | GST-JMJD2C(1-420) H3K9me3 demethylation, DELFIA europium | AID 2099;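 active = more than half of a compound's replicate wells show inhibition beyond 50%, single wells judged on their own value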;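 note: signal counts dimethyl H3K9 product captured on neutravidin plate; 0% = median of DMSO wells and 100% = 0.3 times that DMSO median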
Target sequence (Q9H3R0 1-420 limits assumed): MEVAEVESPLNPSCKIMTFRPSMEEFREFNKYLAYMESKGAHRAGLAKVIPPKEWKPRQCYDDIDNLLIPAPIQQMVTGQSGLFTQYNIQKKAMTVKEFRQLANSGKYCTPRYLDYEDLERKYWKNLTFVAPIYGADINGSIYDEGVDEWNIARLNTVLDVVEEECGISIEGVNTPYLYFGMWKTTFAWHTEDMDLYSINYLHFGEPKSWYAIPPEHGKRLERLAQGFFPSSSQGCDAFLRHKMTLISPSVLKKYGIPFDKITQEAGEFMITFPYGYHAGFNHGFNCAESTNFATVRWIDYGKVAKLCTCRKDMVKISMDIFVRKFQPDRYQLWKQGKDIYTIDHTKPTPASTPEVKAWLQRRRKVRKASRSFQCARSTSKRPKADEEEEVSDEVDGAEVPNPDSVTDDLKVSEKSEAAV
NR2E3 ag conf – NR2E3 agonism confirmed in two-hybrid assay | inhibition, % at 3.98 µM | AID 624378 | CHO-S mammalian two-hybrid NR2E3-NCOR, luciferase luminescence | hit rate 51% among 2,300 | shares compounds with NR2E3 ag-1;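 active = average inhibition above a cutoff equal to the mean inhibition of all tested compounds plus one SD, cut at about 70% in these data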;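 note: 0% = DMSO in NR2E3 cells and 100% = DMSO in cells lacking NR2E3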
GAL4-VP16 luc – GAL4-VP16 reporter inhibition in NR2E3 agonist counterscreen. shares compounds with NR2E3 ag-1. CHO-S GAL4-VP16 luciferase reporter, luminescence. inhibition, % at 3.98 µM. hit rate 29% among 2,300;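 active = mean inhibition above a cutoff equal to the average over all tested compounds plus one standard deviation, cut at about 70% in these data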;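 note: luciferase from a UAS reporter driven by GAL4-VP16 transactivation; 0% = DMSO with VP16-transfected cells and 100% = DMSO with cells lacking VP16; higher means less reporter light so more repression of VP16 activity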
An asterisk follows results filed as active; i = inactive; x = not tested or not shown.

SMILES	NR2E3 ag-1	proKLK7 act	ADAM17 inh	NR2E3 ag-2	ADAM10 inh	JMJD2C inh	NR2E3 ag conf	GAL4-VP16 luc
COc1cc(/C=C/c2nc3ccccc3s2)cc(OC)c1O	-73	-5	-9	5	-22	0	x	x
O=C(Cn1cnc2ccccc21)Nc1ccc2c(c1)OCCCO2	50	0	1	1	-4	9	39	30
COc1ccccc1-c1nnc(N)s1	-6	0	-45	-2	-193	1	x	x
COc1ccc(CC2(CO)CCN(CC3=Cc4cc(Cl)ccc4OC3)CC2)cc1	69	0	4	0	8	-9	96*	74*
O=C(NCC1CCN(C(=O)C(=O)c2cccs2)CC1)c1ccc2c(c1)CCO2	x	0	-5	x	-2	x	x	x
Cc1ccc(/C=C2\SC(=S)N(CCCC(=O)Nc3ccccn3)C2=O)cc1	67	1	-2	2	-2	8	59	93*
C/C(=N\NC(=O)C(=O)Nc1cc(C)ccc1C)c1ccncc1	15	0	-8	5	1	14	x	x
Cc1ccn2c(NC(C)(C)C)c(-c3cccs3)nc2c1	-14	-7	-363	2	i	3	x	x
CN1CCN(Cc2c(O)ccc3cc(Br)ccc23)CC1	x	-1	-5	-2	-6	-2	x	x
CCOc1ccc(CN(C)C(=O)CNC(=O)c2cc(OC)c(OC)c(OC)c2)cc1	2	0	6	-1	5	3	x	x
Cc1ccc([C@@H]2CC=C(C(=O)O)[C@H](c3ccc(Br)cc3)N2S(=O)(=O)c2ccccc2C)cc1	64	0	2	x	16	x	16	3
CC(C)(C)C(=O)NC(=S)NNC(=O)c1ccc(-c2ccccc2)cc1	62	x	x	3	x	-1	96*	52
NS(=O)(=O)c1ccc(CCNC(=O)CSc2nc3ccsc3c(=O)n2C2CC2)cc1	2	-1	-2	0	4	2	x	x
CC1CCC(CN2C(Nc3ccccc3)=NC[C@@H]2C)CC1 (stereo partly specified)	0	0	1	1	2	10	x	x
COC(=O)[C@]12C[C@H](CC(=O)NCc3ccc(OC)c(OC)c3)C(=O)N(Cc3ccccc3)C1=C[C@H](C1CCCC1)O[C@@H]2C	x	1	1	x	-2	x	x	x
O=C1C=C(c2ccc3cc[nH]c3c2)C[C@@H](c2ccc3c(c2)OCO3)C1	-28	x	x	1	x	8	x	x
Cc1nc(Nc2ccc3c(c2)OCCO3)c2oc3ccccc3c2n1	-13	0	-7	-2	1	-8	x	x
O=C(CSc1nnc(-c2ccccn2)n1-c1ccccc1)Nc1ccccc1-c1ccccc1	x	0	-2	x	-11	x	x	x
CCOC(=O)C1CCN(C(=O)Nc2ccc3snnc3c2)CC1	-20	0	-13	4	-30	-28	x	x
COC(=O)c1cc(CNC(=O)Cc2ccsc2)ccc1OC	-27	0	0	-1	4	-2	x	x
C/C=C/c1cccc(-c2nc(C(=O)NC3CCCC3)cc3c2[C@@H](CCO)N(S(=O)C(C)(C)C)C3)c1 (stereo partly specified)	-7	0	1	x	-5	x	x	x
CNc1nc(Nc2ccc(C)cc2C)c2sccc2n1	49	0	-2	x	2	x	43	35
Cc1c(C(=O)N2CCCCC2)oc2ccc(S(=O)(=O)N3CC(C)CC(C)C3)cc12 (stereo unspecified)	77*	x	x	-6	x	2	73*	63
CCOC(=O)CSC1=C(C#N)C(c2ccccc2F)C(C(C)=O)=C(C)N1 (stereo unspecified)	-13	3	0	0	-5	-2	x	x
Cc1cccc2c1NC(=O)/C2=C\C(=O)c1cccs1	-16	0	1	-4	4	-19	x	x
SMILES	NR2E3 ag-1	proKLK7 act	ADAM17 inh	NR2E3 ag-2	ADAM10 inh	JMJD2C inh	NR2E3 ag conf	GAL4-VP16 luc
CNC(=O)C1Cc2c(-c3ccc(Cl)cc3)ccnc2O1 (stereo unspecified)	-4	-1	-5	x	-4	x	x	x
Nc1nc2n[nH]nc2c(=O)[nH]1	81*	0	0	1	-5	-5	24	53
CC(=O)/C(=N/Nc1cccc(Cl)c1)N1CCOCC1	64	0	5	6	-20	6	7	-18
CC(=O)c1ccc(N2CCN(S(=O)(=O)c3ccc4c(c3)CC(C)N4C(C)=O)CC2)cc1 (stereo unspecified)	70*	1	-13	-1	-63	-2	92*	73*
COCC(=O)N(C)[C@H]1C[C@H]2c3[nH]c4c(-c5ccccc5)cccc4c3CCN2C(=O)[C@H]1[C@H](C)O	x	-2	-48	x	-196	x	x	x
O=C(Nc1ccc(F)cc1)Nc1cc(OCC(F)(F)F)cc(OCC(F)(F)F)c1	49	0	5	-2	4	-11	98*	85*
CCn1cc(CN(C)S(=O)(=O)c2ccc3ccccc3c2)c(C)n1	66	0	0	2	3	-7	88*	71*
Cc1cccc(NC(=S)N/N=C(\c2ccccc2)C(C)C)c1	65	0	-6	4	-1	-1	20	-50
CCc1ccc([C@H]2C(C(=O)O)=C[C@@H](CC3CCCC3)N2S(=O)(=O)c2ccc(C)cc2)cc1	57	0	1	x	8	x	7	3
O=C1NC[C@H](Cc2ccccc2)N(CC2CCN(CCc3ccc(-c4ccccc4)cc3)CC2)C1=O	-7	0	-7	x	-12	x	x	x
CC(NC(=O)CN1CCOCC1)c1ccc(F)cc1 (stereo unspecified)	-26	0	-1	2	-5	-1	x	x
OC[C@@H]1CN(CCN2CCOCC2)C[C@H](n2cnc3c(NC4CCC4)ncnc32)O1	13	0	-2	x	-19	x	x	x
COc1ccc2oc(C(=O)OCC(=O)/C(C#N)=C(\C)N)c(C)c2c1	4	0	-7	1	-17	-2	x	x
Fc1ccc2[nH]c3c(Cl)ncnc3c2c1	7	4	-68	4	-343	94	x	x
